Measured values taken from ChEMBL document CHEMBL3526056, “Characterization of in vitro glucuronidation clearance of a range of drugs in human kidney microsomes: comparison with liver and intestinal glucuronidation and impact of albumin” (Drug Metab Dispos, 2012).
Each block holds one compound with its values, some of them ahead of it.

Experiments:
[1] = Drug metabolism in human intestinal microsomes assessed as UGT1A9/2B7-mediated unbound intrinsic glucuronidation clearance at 1 uM after 30 to 60 mins by LC-MS/MS analysis in presence of 1% bovine serum albumin; format: ADME, Intestine
[2] = Clearance in iv dosed human; format: ADME, organism-based; settings: in vivo
[3] = Renal clearance in human; format: ADME, organism-based, Kidney; settings: in vivo
Liver microsome [4] = assay: Fraction metabolized glucuronidation in human liver microsomes in presence of UDP-glucuronosyltransferase; format: ADME
Liver microsome [5] = assay: Fraction metabolized glucuronidation in human liver microsomes in presence of UDP-glucuronosyltransferase and bovine serum albumin; format: ADME
[6] = Fraction unbound in human liver microsomes at 1 uM after 30 to 60 mins by LC-MS/MS analysis; format: ADME
[7] = Fraction unbound in human kidney microsomes at 1 uM after 30 to 60 mins by LC-MS/MS analysis; format: ADME
[8] = Fraction unbound in human intestinal microsomes at 1 uM after 30 to 60 mins by LC-MS/MS analysis; format: ADME, Intestine, Microsome
Liver microsome [9] = assay: Fraction unbound in human liver microsomes at 1 uM after 30 to 60 mins by LC-MS/MS analysis in presence of 1% bovine serum albumin; format: ADME; settings: microsomes, 1 µM
Liver microsome [10] = assay: Unbound intrinsic glucuronidation clearance in human liver microsomes at 1 uM after 30 to 60 mins by LC-MS/MS analysis in presence of UDP-glucuronosyltransferase; format: ADME
Summary of the method: (§1)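 Alamethicin-activated pooled microsomes (HLM 150 donors; HKM 8; HIM 18). Drug at 1 μM final, preincubated 5 min at 37°C in 0.1 M phosphate pH 7.1 with 3.45 mM MgCl2, 1.15 mM EDTA, 115 μM saccharic acid lactone. Started with […] cofactor (5 mM final), 30–60 min. Cofactor-free controls. Parent depletion by LC-MS/MS, single-exponential k. Corrected by HLM-dialysis fu,inc. Duplicates; n=3 (HIM n=1).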

Liver microsome [11] = assay: Unbound intrinsic glucuronidation clearance in human liver microsomes at 1 uM after 30 to 60 mins by LC-MS/MS analysis in presence of UDP-glucuronosyltransferase and 1% bovine serum albumin; format: ADME
[12] = Unbound intrinsic glucuronidation clearance in human kidney microsomes at 1 uM after 30 to 60 mins by LC-MS/MS analysis in presence of UDP-glucuronosyltransferase; format: ADME, microsome; summary of the method: as §1
[13] = Drug metabolism in human intestinal microsomes assessed as UGT1A9/2B7-mediated unbound intrinsic glucuronidation clearance at 1 uM after 30 to 60 mins by LC-MS/MS analysis; format: ADME, Intestine
[14] = Unbound intrinsic glucuronidation clearance in human kidney microsomes at 1 uM after 30 to 60 mins by LC-MS/MS analysis in presence of UDP-glucuronosyltransferase and 1% bovine serum albumin; format: ADME, microsome
[15] = Unbound intrinsic glucuronidation clearance in human intestinal microsomes at 1 uM after 30 to 60 mins by LC-MS/MS analysis in presence of UDP-glucuronosyltransferase; format: ADME, Intestine, Microsome; summary of the method: as §1
[16] = Unbound intrinsic glucuronidation clearance in human intestinal microsomes at 1 uM after 30 to 60 mins by LC-MS/MS analysis in presence of UDP-glucuronosyltransferase and 1% bovine serum albumin; format: ADME, Intestine, Microsome
[17] = Drug metabolism in human liver microsomes assessed as UGT1A9/2B7-mediated unbound intrinsic glucuronidation clearance at 1 uM after 30 to 60 mins by LC-MS/MS analysis; format: ADME
[18] = Drug metabolism in human kidney microsomes assessed as UGT1A9/2B7-mediated unbound intrinsic glucuronidation clearance at 1 uM after 30 to 60 mins by LC-MS/MS analysis; format: ADME
[19] = Drug metabolism in human liver microsomes assessed as UGT1A9/2B7-mediated unbound intrinsic glucuronidation clearance at 1 uM after 30 to 60 mins by LC-MS/MS analysis in presence of 1% bovine serum albumin; format: ADME
[20] = Drug metabolism in human kidney microsomes assessed as UGT1A9/2B7-mediated unbound intrinsic glucuronidation clearance at 1 uM after 30 to 60 mins by LC-MS/MS analysis in presence of 1% bovine serum albumin; format: ADME
[21] = molecular target: T1, UDP-glucuronosyltransferase 1A1 (Homo sapiens, UniProt P22309); assay: Drug metabolism in human intestinal microsomes assessed as UGT1A1-mediated unbound intrinsic glucuronidation clearance at 1 uM after 30 to 60 mins by LC-MS/MS analysis in presence of 2% bovine serum albumin; format: ADME, Intestine
T1 sequence (P22309 whole entry): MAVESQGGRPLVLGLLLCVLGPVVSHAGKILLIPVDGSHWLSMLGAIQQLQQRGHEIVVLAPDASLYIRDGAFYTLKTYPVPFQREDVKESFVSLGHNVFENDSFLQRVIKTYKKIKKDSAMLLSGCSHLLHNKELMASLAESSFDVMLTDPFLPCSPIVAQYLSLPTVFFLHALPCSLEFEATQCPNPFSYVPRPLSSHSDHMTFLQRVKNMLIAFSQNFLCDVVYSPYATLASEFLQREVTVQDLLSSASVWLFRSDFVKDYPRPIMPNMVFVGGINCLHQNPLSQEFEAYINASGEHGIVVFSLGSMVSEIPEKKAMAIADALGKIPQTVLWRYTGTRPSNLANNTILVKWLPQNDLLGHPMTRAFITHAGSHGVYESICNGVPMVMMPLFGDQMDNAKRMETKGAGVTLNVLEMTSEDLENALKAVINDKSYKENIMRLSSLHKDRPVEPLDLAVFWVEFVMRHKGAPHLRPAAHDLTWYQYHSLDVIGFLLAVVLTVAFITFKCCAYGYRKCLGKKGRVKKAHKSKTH

[22] = molecular target: T1, UDP-glucuronosyltransferase 1A1; assay: Ratio of UGT1A1-mediated unbound intrinsic glucuronidation clearance in human intestinal microsomes to UGT1A1-mediated unbound intrinsic glucuronidation clearance in human liver microsomes at 1 uM in presence of 2% bovine serum albumin; format: ADME
[23] = molecular target: T1, UDP-glucuronosyltransferase 1A1; assay: Ratio of UGT1A1-mediated unbound intrinsic glucuronidation clearance in human kidney microsomes to UGT1A1-mediated unbound intrinsic glucuronidation clearance in human intestinal microsomes at 1 uM in presence of 2% bovine serum albumin; format: ADME
[24] = Fraction unbound in human liver microsomes at 1 uM […] by LC-MS/MS analysis in presence of 2% bovine serum albumin; format: ADME
Liver microsome [25] = assay: Unbound intrinsic glucuronidation clearance in human liver microsomes at 1 uM after 30 to 60 mins by LC-MS/MS analysis in presence of UDP-glucuronosyltransferase and 2% bovine serum albumin; format: ADME
Summary of the method: (§2)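 Pooled alamethicin-activated human liver, kidney or intestinal microsomes. […] Duplicate incubations of 30–60 min, with no-cofactor controls. Parent depletion read by LC-MS/MS. k from a single-exponential fit, corrected by fu,inc.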

[26] = molecular target: T1, UDP-glucuronosyltransferase 1A1; assay: Ratio of UGT1A1-mediated unbound intrinsic glucuronidation clearance in human kidney microsomes to UGT1A1-mediated unbound intrinsic glucuronidation clearance in human liver microsomes at 1 uM in presence of 2% bovine serum albumin; format: ADME
[27] = molecular target: T1, UDP-glucuronosyltransferase 1A1; assay: Drug metabolism in human intestinal microsomes assessed as UGT1A1-mediated unbound intrinsic glucuronidation clearance at 1 uM after 30 to 60 mins by LC-MS/MS analysis; format: ADME, Intestine
[28] = molecular target: T1, UDP-glucuronosyltransferase 1A1; assay: Ratio of UGT1A1-mediated unbound intrinsic glucuronidation clearance in human kidney microsomes to UGT1A1-mediated unbound intrinsic glucuronidation clearance in human liver microsomes at 1 uM; format: ADME
[29] = Unbound intrinsic glucuronidation clearance in human kidney microsomes at 1 uM after 30 to 60 mins by LC-MS/MS analysis in presence of UDP-glucuronosyltransferase and 2% bovine serum albumin; format: ADME, microsome; summary of the method: as §2
[30] = Unbound intrinsic glucuronidation clearance in human intestinal microsomes at 1 uM after 30 to 60 mins by LC-MS/MS analysis in presence of UDP-glucuronosyltransferase and 2% bovine serum albumin; format: ADME, Intestine, Microsome; summary of the method: as §2
Liver microsome [31] = assay: Ratio of unbound intrinsic glucuronidation clearance in human liver microsomes in presence of 2% bovine serum albumin to unbound intrinsic glucuronidation clearance in human liver microsomes in absence of bovine serum albumin; format: ADME
Summary of the method: (§3)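 Ratios of mean scaled unbound CLint,UGT (per g tissue) between tissues, or between with and without BSA. Microsomal depletion assays at 1 μM, or 5 μM for propofol, in pH 7.1 phosphate at 37°C, read by LC-MS/MS. Kidney and liver n = 3, intestine n = 1, each in duplicate.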

[32] = Ratio of unbound intrinsic glucuronidation clearance in human kidney microsomes in presence of 2% bovine serum albumin to unbound intrinsic glucuronidation clearance in human kidney microsomes in absence of bovine serum albumin; format: ADME, microsome; summary of the method: as §3
[33] = molecular target: T1, UDP-glucuronosyltransferase 1A1; assay: Drug metabolism in human liver microsomes assessed as UGT1A1-mediated unbound intrinsic glucuronidation clearance at 1 uM after 30 to 60 mins by LC-MS/MS analysis; format: ADME
[34] = molecular target: T1, UDP-glucuronosyltransferase 1A1; assay: Drug metabolism in human kidney microsomes assessed as UGT1A1-mediated unbound intrinsic glucuronidation clearance at 1 uM after 30 to 60 mins by LC-MS/MS analysis; format: ADME
[35] = molecular target: T1, UDP-glucuronosyltransferase 1A1; assay: Ratio of UGT1A1-mediated unbound intrinsic glucuronidation clearance in human intestinal microsomes to UGT1A1-mediated unbound intrinsic glucuronidation clearance in human liver microsomes at 1 uM; format: ADME
[36] = molecular target: T1, UDP-glucuronosyltransferase 1A1; assay: Ratio of UGT1A1-mediated unbound intrinsic glucuronidation clearance in human kidney microsomes to UGT1A1-mediated unbound intrinsic glucuronidation clearance in human intestinal microsomes at 1 uM; format: ADME
[37] = molecular target: T1, UDP-glucuronosyltransferase 1A1; assay: Drug metabolism in human liver microsomes assessed as UGT1A1-mediated unbound intrinsic glucuronidation clearance at 1 uM after 30 to 60 mins by LC-MS/MS analysis in presence of 2% bovine serum albumin; format: ADME
[38] = molecular target: T1, UDP-glucuronosyltransferase 1A1; assay: Drug metabolism in human kidney microsomes assessed as UGT1A1-mediated unbound intrinsic glucuronidation clearance at 1 uM after 30 to 60 mins by LC-MS/MS analysis in presence of 2% bovine serum albumin; format: ADME
[39] = molecular target: UDP-glucuronosyltransferase 1A1 (Homo sapiens) (UniProt P22309); assay: Drug metabolism in human intestinal microsomes assessed as UGT1A1-mediated unbound intrinsic glucuronidation clearance at 1 uM after 30 to 60 mins by LC-MS/MS analysis in presence of 2% bovine serum albumin

- CL free [1]: 6.7 mL/min/g
- clearance [2]: 4.84 mL/min/kg
- CL renal [3]: 0.06 mL/min/kg
- Drug metabolism (Liver microsome [4]): 0.62
- Drug metabolism (Liver microsome [5]): 0.65
- fraction unbound at 1 µM [6]: 0.98
- fraction unbound at 1 µM [7]: 0.99
- fraction unbound at 1 µM [8]: 0.98
- Fu (Liver microsome [9]): 0.02
- CL free (Liver microsome [10]): 761 µL/min/mg
- CL free (Liver microsome [11]): 1190 µL/min/mg
- CL free [12]: 177 µL/min/mg
- CL free [13]: 1.54 mL/min/g
- CL free [14]: 543 µL/min/mg
- CL free [15]: 74.9 µL/min/mg
- CL free [16]: 325 µL/min/mg
- CL free [17]: 30.5 mL/min/g
- CL free [18]: 2.27 mL/min/g
- CL free [19]: 47.4 mL/min/g
- CL free [20]: 6.95 mL/min/g
Structure (SMILES): O=C(O)Cc1ccccc1Nc1c(Cl)cccc1Cl [DICLOFENAC]

- CL free [21]: 23.8 mL/min/g
- Ratio [22]: 0.115
- Ratio [23]: 0.266
- fraction unbound at 1 µM [6]: 0.3
- fraction unbound at 1 µM [7]: 0.18
- fraction unbound at 1 µM [8]: 0.18
- fraction unbound at 1 µM [24]: 0.05
- CL free (Liver microsome [10]): 2930 µL/min/mg
- CL free (Liver microsome [25]): 5180 µL/min/mg
- CL free [12]: 295 µL/min/mg
- Ratio [26]: 0.031
- CL free [27]: 8.61 mL/min/g
- Ratio [28]: 0.032
- CL free [29]: 495 µL/min/mg
- CL free [15]: 418 µL/min/mg
- CL free [30]: 1160 µL/min/mg
- Ratio (Liver microsome [31]): 1.8
- Ratio [32]: 1.7
- CL free [33]: 117 mL/min/g
- CL free [34]: 3.78 mL/min/g
- Ratio [35]: 0.073
- Ratio [36]: 0.439
- CL free [37]: 207 mL/min/g
- CL free [38]: 6.34 mL/min/g
- CL free [39]: 23.8 mL/min/g
Structure (SMILES): O=C1[C@H](CC[C@H](O)c2ccc(F)cc2)[C@@H](c2ccc(O)cc2)N1c1ccc(F)cc1 [EZETIMIBE]
